Reference: ChEMBL document CHEMBL4346670, “Discovery of Novel Janus Kinase (JAK) and Histone Deacetylase (HDAC) Dual Inhibitors for the Treatment of Hematological Malignancies” (J Med Chem, 2019)
pIC50: −log10 of the molar value.

Experiments:
Histone deacetylase = assay: Inhibition of HDAC in human HeLa nuclear extract using Boc-Lys(acetyl)-AMC as substrate preincubated for 5 mins followed by substrate addition and measured after 30 mins by fluorescence assay; type: cell-based
[1] = target: Tyrosine-protein kinase JAK2 (Homo sapiens, UniProt O60674); assay: Inhibition of recombinant human JAK2 using Ulight-CAGAGAIETDKEYYTVKD as substrate measured after 60 mins by LANCE assay
[2] = target: Tyrosine-protein kinase JAK1 (Homo sapiens, UniProt P23458); assay: Inhibition of recombinant human JAK1 using Ulight-CAGAGAIETDKEYYTVKD as substrate measured after 60 mins by LANCE assay
Procedure, shortened: (§1)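 Human recombinant JAK enzyme assays run by a contract lab. IC50 was taken from a non-linear curve fit, with all parameters allowed to float. Assays were run in replicate (n>2) and reported as mean ± SD.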

[3] = target: Non-receptor tyrosine-protein kinase TYK2 (Homo sapiens, UniProt P29597); assay: Inhibition of recombinant human TYK2 using Ulight-CAGAGAIETDKEYYTVKD as substrate measured after 60 mins by LANCE assay; procedure, shortened: as §1
[4] = target: T1, Tyrosine-protein kinase JAK3 (Homo sapiens, UniProt P52333); assay: Inhibition of recombinant human JAK3 using Ulight-CAGAGAIETDKEYYTVKD as substrate measured after 60 mins by LANCE assay
T1 sequence (P52333 whole entry): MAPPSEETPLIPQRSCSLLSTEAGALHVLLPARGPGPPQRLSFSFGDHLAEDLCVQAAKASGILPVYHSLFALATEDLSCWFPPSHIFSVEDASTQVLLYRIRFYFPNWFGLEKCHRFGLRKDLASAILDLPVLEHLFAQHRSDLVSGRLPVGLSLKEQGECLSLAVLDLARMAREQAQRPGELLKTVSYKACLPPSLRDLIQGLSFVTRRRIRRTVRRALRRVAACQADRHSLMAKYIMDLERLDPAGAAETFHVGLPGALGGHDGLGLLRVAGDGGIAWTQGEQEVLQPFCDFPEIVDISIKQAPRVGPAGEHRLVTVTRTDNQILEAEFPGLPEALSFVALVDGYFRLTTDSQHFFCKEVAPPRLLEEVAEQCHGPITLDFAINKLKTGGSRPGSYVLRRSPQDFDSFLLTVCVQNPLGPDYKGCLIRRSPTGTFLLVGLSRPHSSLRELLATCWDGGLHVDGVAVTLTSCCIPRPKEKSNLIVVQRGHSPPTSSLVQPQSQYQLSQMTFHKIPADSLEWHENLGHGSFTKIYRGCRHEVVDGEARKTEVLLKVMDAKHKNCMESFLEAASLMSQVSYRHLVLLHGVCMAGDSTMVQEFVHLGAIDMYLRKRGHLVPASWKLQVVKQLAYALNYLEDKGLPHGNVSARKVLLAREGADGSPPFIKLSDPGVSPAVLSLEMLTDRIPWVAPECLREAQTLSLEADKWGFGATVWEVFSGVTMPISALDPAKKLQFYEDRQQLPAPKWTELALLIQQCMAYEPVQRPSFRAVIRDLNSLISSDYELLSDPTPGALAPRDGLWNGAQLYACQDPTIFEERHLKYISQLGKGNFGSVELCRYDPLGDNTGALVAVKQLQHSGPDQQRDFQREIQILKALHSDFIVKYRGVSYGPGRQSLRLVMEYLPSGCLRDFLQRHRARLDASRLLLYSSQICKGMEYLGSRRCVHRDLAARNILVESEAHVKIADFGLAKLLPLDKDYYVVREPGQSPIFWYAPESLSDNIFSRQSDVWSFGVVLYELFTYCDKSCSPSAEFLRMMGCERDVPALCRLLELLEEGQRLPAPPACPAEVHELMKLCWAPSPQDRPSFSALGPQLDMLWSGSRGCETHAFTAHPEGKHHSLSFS

Histone deacetylase 2 = Histone deacetylase 2 (Homo sapiens, UniProt Q92769); assay: Inhibition of HDAC2 (unknown origin) using Boc-Lys(acetyl)-AMC as substrate preincubated for 5 mins followed by substrate addition and measured after 30 mins by fluorescence assay
Histone deacetylase 8 = target: T2, Histone deacetylase 8 (Homo sapiens, UniProt Q9BY41); assay: Inhibition of HDAC8 (unknown origin) using Boc-Lys(trifluoroacetyl)-AMC as substrate preincubated for 5 mins followed by substrate addition and measured after 30 mins by fluorescence assay
T2 sequence (Q9BY41 whole entry): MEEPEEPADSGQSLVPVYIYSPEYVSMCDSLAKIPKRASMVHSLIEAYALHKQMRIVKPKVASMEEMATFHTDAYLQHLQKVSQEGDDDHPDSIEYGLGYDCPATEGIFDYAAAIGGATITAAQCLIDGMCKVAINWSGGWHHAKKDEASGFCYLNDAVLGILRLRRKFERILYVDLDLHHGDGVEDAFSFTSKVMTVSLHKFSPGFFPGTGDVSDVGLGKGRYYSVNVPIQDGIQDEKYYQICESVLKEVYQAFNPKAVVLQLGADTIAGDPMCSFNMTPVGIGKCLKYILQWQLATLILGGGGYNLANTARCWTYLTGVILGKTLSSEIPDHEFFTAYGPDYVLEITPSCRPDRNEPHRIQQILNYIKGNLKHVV

[5] = target: T3, Protein deacetylase HDAC6 (Homo sapiens, UniProt Q9UBN7); assay: Inhibition of HDAC6 (unknown origin) using Boc-Lys(acetyl)-AMC as substrate preincubated for 5 mins followed by substrate addition and measured after 30 mins by fluorescence assay
T3 sequence (Q9UBN7 whole entry): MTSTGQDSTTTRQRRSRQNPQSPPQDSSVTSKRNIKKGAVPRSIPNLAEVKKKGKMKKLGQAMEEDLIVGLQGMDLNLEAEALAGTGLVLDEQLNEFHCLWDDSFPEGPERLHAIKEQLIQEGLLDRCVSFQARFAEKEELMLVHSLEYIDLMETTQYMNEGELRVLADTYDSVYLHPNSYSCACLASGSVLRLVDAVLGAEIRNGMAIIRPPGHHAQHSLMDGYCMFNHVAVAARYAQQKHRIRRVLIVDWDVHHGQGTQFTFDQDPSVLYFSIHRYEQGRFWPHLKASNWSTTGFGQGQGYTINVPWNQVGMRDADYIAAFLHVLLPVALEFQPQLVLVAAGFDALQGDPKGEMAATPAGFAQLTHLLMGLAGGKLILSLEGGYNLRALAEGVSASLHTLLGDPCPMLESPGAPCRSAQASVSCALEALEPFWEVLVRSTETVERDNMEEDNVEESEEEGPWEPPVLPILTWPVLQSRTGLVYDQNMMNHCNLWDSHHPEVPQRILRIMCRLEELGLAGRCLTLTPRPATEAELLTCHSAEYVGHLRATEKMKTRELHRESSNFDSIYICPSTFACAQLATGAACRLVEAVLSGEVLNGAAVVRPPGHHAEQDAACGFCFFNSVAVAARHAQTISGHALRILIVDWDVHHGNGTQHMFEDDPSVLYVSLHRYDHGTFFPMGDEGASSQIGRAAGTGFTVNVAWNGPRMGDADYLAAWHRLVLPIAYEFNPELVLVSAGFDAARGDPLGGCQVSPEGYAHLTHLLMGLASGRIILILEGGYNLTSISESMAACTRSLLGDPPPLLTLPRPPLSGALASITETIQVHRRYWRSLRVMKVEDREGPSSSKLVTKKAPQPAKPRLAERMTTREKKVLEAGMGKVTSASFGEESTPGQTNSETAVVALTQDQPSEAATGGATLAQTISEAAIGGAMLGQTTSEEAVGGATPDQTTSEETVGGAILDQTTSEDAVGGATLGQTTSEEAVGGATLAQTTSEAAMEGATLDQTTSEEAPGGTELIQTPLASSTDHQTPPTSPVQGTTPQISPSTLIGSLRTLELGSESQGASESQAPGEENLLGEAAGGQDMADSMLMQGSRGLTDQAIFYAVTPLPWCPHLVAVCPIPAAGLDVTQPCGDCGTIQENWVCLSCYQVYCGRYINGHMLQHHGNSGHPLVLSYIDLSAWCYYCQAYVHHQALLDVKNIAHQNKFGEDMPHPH

HEL = assay: Antiproliferative activity against HEL cells harboring JAK2 V617F mutant assessed as reduction in cell viability after 48 hrs by MTT assay; type: functional, cell-based; conditions: Homo sapiens
K562 = assay: Antiproliferative activity against human K562 cells assessed as reduction in cell viability after 48 hrs by MTT assay; type: functional, cell-based; conditions: K562, 48 h
MOLT-4 = assay: Antiproliferative activity against human MOLT4 cells assessed as reduction in cell viability after 48 hrs by MTT assay; type: functional, cell-based; conditions: MOLT-4, 48 h
Procedure, shortened: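 Cells kept in RPMI1640 with 10% FBS at 37 °C, 5% CO2. Seeded and grown for 12 h, then exposed to a range of compound concentrations for 48 h. 0.5% MTT added for 4 h, formazan dissolved in DMSO, absorbance read at 570 nm.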

Jurkat = assay: Antiproliferative activity against human Jurkat cells assessed as reduction in cell viability after 48 hrs by MTT assay; type: functional, cell-based
[6] = target: Histone deacetylase (Homo sapiens) (UniProt Q13547+O15379+Q9UBN7+Q92769+Q9UQL6+Q8WUI4+Q9BY41+Q96DB2+P56524+Q9UKV0+Q969S8); assay: Potency index, ratio of SAHA IC50 to test compound IC50 for inhibition of HDAC in human HeLa cell nuclear extract; type: cell-based
Procedure, shortened: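 HeLa cell nuclear extract was incubated with serial concentrations of compound for 5 min at 37 °C. Boc-Lys(acetyl)-AMC substrate was added for 30 min at 37 °C, then developer containing trypsin and TSA for 20 min. Fluorescence was read at ex 390/em 460 nm against control wells.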

Chain of Tyrosine-protein kinase JAK2 (O60674 whole entry): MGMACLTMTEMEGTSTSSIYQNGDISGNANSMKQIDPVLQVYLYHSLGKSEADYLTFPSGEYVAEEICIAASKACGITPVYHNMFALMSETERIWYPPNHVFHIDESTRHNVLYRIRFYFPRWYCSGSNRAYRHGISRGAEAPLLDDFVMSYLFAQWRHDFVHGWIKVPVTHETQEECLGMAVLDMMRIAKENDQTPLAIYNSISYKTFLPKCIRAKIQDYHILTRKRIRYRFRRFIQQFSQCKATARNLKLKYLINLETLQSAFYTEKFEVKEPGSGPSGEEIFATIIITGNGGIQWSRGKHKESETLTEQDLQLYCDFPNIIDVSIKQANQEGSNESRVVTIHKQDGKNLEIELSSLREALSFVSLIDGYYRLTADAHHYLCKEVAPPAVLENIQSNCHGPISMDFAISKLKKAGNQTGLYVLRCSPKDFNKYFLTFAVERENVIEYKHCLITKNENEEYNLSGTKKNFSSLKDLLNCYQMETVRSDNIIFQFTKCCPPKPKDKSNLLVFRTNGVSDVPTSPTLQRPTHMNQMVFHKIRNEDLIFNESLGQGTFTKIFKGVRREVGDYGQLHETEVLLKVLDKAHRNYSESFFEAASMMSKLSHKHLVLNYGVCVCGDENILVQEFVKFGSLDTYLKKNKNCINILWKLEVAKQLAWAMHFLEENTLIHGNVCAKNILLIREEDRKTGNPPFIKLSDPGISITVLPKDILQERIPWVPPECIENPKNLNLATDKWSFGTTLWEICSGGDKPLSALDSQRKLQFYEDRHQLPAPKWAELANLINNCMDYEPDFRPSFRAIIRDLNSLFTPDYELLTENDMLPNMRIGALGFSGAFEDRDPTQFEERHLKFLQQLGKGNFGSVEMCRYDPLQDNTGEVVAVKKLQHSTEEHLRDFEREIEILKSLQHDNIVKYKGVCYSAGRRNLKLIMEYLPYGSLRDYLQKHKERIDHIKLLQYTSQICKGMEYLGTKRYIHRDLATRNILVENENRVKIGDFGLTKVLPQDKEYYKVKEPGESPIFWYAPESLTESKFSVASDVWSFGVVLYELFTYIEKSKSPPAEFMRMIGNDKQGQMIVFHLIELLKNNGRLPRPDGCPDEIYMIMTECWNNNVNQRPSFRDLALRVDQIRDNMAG
Chain of Histone deacetylase 2 (Q92769 whole entry): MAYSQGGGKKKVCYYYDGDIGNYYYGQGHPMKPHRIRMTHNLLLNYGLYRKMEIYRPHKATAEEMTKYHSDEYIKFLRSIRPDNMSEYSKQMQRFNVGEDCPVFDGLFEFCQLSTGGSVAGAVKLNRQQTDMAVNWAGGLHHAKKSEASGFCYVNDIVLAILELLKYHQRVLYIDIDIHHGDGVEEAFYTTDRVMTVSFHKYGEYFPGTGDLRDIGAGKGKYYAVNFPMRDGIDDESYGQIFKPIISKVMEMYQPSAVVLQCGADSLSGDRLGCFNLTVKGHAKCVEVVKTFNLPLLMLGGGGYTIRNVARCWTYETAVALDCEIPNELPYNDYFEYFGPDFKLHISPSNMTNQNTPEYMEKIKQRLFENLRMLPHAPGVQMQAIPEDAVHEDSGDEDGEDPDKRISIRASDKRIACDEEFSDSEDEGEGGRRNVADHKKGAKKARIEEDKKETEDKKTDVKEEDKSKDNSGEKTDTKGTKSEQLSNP
Chain of Non-receptor tyrosine-protein kinase TYK2 (P29597 whole entry): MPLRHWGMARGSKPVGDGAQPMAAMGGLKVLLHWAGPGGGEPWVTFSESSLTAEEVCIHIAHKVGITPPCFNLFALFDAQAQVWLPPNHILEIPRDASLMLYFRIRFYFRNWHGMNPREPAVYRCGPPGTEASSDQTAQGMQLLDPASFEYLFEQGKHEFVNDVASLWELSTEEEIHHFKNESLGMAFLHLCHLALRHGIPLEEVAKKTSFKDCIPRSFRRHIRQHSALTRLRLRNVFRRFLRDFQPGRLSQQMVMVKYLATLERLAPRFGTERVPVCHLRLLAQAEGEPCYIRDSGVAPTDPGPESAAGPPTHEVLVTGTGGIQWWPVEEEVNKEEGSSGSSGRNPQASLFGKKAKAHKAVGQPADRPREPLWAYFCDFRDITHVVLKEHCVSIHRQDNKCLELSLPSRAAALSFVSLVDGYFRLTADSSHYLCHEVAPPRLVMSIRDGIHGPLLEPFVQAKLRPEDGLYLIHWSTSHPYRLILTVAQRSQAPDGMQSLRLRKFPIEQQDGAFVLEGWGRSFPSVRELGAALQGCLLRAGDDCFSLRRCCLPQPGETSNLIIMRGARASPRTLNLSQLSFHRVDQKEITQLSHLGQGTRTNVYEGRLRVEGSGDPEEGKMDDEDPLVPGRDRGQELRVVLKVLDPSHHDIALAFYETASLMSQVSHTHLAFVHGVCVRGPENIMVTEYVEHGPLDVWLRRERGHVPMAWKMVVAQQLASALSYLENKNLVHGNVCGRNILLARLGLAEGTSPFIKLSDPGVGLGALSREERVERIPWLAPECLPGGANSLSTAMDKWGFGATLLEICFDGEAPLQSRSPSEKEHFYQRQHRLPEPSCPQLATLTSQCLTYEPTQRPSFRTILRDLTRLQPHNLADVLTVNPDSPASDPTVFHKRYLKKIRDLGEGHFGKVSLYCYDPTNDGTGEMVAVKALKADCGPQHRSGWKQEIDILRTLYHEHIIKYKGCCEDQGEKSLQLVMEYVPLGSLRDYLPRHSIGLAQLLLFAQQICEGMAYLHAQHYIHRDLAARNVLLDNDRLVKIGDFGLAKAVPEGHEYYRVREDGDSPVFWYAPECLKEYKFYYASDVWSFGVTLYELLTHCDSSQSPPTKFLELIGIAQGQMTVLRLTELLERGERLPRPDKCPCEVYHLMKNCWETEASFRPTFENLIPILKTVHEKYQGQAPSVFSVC
Chain of Tyrosine-protein kinase JAK1 (P23458 whole entry): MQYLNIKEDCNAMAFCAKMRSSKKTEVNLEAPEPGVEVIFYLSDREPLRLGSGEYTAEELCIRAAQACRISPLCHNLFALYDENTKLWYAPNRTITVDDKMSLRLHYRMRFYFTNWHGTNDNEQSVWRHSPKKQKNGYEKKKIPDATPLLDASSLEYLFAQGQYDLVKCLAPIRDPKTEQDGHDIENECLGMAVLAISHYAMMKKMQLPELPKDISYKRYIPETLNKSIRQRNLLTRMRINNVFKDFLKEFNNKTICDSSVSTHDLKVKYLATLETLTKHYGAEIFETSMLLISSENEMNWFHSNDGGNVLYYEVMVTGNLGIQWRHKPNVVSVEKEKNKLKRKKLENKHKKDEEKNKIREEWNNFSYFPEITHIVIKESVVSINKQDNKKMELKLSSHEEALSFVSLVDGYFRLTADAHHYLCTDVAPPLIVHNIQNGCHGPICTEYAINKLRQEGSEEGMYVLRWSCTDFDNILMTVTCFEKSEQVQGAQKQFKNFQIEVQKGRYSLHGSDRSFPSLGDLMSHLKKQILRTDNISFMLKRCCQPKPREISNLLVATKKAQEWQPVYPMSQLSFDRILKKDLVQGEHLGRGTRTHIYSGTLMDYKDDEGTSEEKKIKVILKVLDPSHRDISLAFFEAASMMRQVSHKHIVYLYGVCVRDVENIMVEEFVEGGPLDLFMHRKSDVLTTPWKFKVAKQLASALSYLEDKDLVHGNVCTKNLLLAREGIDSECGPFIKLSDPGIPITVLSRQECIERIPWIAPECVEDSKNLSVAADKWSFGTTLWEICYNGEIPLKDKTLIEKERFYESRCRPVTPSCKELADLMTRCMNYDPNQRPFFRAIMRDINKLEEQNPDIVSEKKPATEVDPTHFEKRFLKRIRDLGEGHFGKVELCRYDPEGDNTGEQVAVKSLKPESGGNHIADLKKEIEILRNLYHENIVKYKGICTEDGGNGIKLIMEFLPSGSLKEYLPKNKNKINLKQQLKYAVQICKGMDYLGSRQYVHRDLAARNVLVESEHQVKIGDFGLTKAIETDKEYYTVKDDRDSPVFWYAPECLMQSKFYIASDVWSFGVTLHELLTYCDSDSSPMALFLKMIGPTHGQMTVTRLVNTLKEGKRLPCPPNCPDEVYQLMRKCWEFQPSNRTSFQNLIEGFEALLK

SMILES | IC50 (Histone deacetylase) | pIC50 [1] | pIC50 [2] | pIC50 [3] | pIC50 [4] | pIC50 (Histone deacetylase 2) | pIC50 (Histone deacetylase 8) | pIC50 [5] | pIC50 (K562) | pIC50 (MOLT-4) | pIC50 (Jurkat) | Ratio IC50 [6] | pIC50 (HEL)
O=C(CCCCCCn1cc(Nc2ncc(Cl)c(N3CCCCC3)n2)cn1)NO | 40 nM | 7.30 | 7.52 | 7.22 | 8.43 | – | – | – | – | – | – | – | –
CNc1nc(Nc2cnn(CCCCCC(=O)NO)c2)ncc1Cl | 104 nM | 7.44 | – | – | – | – | – | – | – | – | – | – | –
O=C(NO)c1ccc(Cn2cc(Nc3ncc(Cl)c(Nc4ccc(F)cc4)n3)cn2)cc1 | 62 nM | 7.68 | – | – | – | 6.14 | 6.92 | 7.89 | – | – | – | – | –
O=C(CCCCCCn1cc(Nc2ncc(Cl)c(Nc3ccccc3)n2)cn1)NO | 19 nM | 7.92 | – | – | – | – | – | – | 6.38 | 6.80 | 7.05 | – | 6.74
O=C(CCCCCCn1cc(Nc2ncc(Cl)c(NC3CC3)n2)cn1)NO | 13 nM | – | 7.85 | 7.92 | 8.70 | – | – | – | 6.42 | 6.82 | 7.30 | – | 7.10
O=C(CCCCCn1cc(Nc2ncc(Cl)c(Nc3cccc(Cl)c3)n2)cn1)NO | 4 nM | 8.15 | – | – | – | – | – | – | 6.24 | 7.10 | 7.30 | – | 7.10
O=C(CCn1cc(Nc2ncc(Cl)c(Nc3ccc(F)cc3)n2)cn1)NO | > 10000 nM | 7.66 | – | – | – | – | – | – | – | – | – | – | –
O=C(CCCCCCn1cc(Nc2ncc(Cl)c(N3CCOCC3)n2)cn1)NO | 37 nM | 7.70 | – | – | – | – | – | – | 6.04 | 6.49 | 6.77 | – | 6.33
O=C(CCCCCn1cc(Nc2ncc(Cl)c(Nc3ccccc3Cl)n2)cn1)NO | 18 nM | 7.74 | – | – | – | – | – | – | 5.74 | 6.20 | 6.51 | – | 6.37
O=C(CCCCCCn1cc(Nc2ncc(Cl)c(Nc3ccccc3Cl)n2)cn1)NO | 10 nM | 7.34 | – | – | – | – | – | – | 6.07 | 6.29 | 6.60 | – | 6.47
O=C(/C=C/c1ccc(Cn2cc(Nc3ncc(Cl)c(Nc4ccc(F)cc4)n3)cn2)cc1)NO | 144 nM | 7.37 | – | – | – | 6.00 | 4.85 | 7.20 | 5.99 | 6.48 | 6.82 | – | 6.22
CCCNc1nc(Nc2cnn(CCCCCCC(=O)NO)c2)ncc1Cl | 26 nM | 7.52 | – | – | – | – | – | – | – | – | – | – | –

More lines, main results first:

IC50 (Histone deacetylase) | pIC50 [1] | pIC50 [2] | pIC50 [3] | pIC50 [4] | pIC50 (Histone deacetylase 2) | pIC50 (Histone deacetylase 8) | pIC50 [5] | pIC50 (K562) | pIC50 (MOLT-4) | pIC50 (Jurkat) | Ratio IC50 [6] | SMILES | pIC50 (HEL)
> 10000 nM | 8.00 | – | – | – | – | – | – | – | – | – | – | O=C(CCCn1cc(Nc2ncc(Cl)c(Nc3ccc(F)cc3)n2)cn1)NO | –
37 nM | 7.07 | – | – | – | – | – | – | – | – | – | – | CNc1nc(Nc2cnn(CCCCCCC(=O)NO)c2)ncc1C(F)(F)F | –
569 nM | 7.34 | – | – | – | 5.85 | 5.29 | 6.51 | – | – | – | – | O=C(CCCCn1cc(Nc2ncc(Cl)c(Nc3ccc(F)cc3)n2)cn1)NO | –
38 nM | 7.21 | – | – | – | 6.37 | 5.77 | 6.52 | – | – | – | – | O=C(CCCCCCCn1cc(Nc2ncc(Cl)c(Nc3ccc(F)cc3)n2)cn1)NO | –
41 nM | < 7.00 | – | – | – | – | – | – | 6.32 | 6.62 | – | – | O=C(CCCCCCn1cc(Nc2ncc(C(F)(F)F)c(Nc3ccc(F)cc3)n2)cn1)NO | 6.38
18 nM | < 7.00 | – | – | – | – | – | – | – | – | – | – | O=C(CCCCCCn1cc(Nc2nccc(Nc3ccc(F)cc3)n2)cn1)NO | –
3 nM | < 7.00 | – | – | – | – | – | – | – | – | – | > 50 | O=C(CCCCCCn1cc(Nc2ncc(F)c(Nc3ccc(F)cc3)n2)cn1)NO | –
26 nM | 8.30 | – | – | – | – | – | – | 6.38 | 6.92 | 7.22 | – | O=C(CCCCCn1cc(Nc2ncc(Cl)c(Nc3ccc(F)cc3)n2)cn1)NO | 6.82
